For test [1], the target named is T1, CtPilB (Chloracidobacterium thermophilum, UniProt G2LDI3).
T1 sequence (G2LDI3 140-614): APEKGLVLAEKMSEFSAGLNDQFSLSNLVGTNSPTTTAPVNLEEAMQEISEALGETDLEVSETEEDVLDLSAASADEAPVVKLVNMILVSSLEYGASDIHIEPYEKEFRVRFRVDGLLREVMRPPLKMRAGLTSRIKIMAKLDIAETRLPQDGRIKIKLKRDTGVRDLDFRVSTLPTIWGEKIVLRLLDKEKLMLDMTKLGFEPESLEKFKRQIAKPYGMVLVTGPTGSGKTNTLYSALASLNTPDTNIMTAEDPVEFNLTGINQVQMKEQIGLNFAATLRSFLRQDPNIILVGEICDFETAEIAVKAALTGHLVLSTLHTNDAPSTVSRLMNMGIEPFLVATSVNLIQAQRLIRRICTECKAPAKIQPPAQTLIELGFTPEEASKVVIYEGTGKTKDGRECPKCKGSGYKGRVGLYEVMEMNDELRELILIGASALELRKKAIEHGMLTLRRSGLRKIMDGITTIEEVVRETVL
As to the kind of experiment: CtPilB ATPase malachite green assay. It is filed as biochemical. To be noted: for inhibition at 3 µM: read-out: % Inhib. 3 μM; for inhibition at 30 µM: read-out: % Inhib. 30 μM. The essentials:
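N-terminally truncated CtPilB hexamer (lacking residues 1–139, purified), 3.3 nM, with 1 mM ATP, 2% DMSO and test compound, 54 °C, 30 min. Quenched with 30% TCA; phosphate detected by malachite green/ammonium molybdate, absorbance at 620 nm, room temperature. Screen at 3 and 30 μM with benserazide as benchmark; IC50 from concentration–response fits.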

The test system of test [2] is apyrase. As to the kind of experiment: Apyrase ATPase selectivity assay. It is filed as biochemical. To be noted: varying concentrations up to 64 μM; 1 mM ATP, 37 °C, 30 min; p-value > 0.05. Put shortly: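 Commercial apyrase (6.7 × 10−7 U μl−1) with 1 mM ATP in 20 mM MES, 50 mM NaCl, 5 mM CaCl2, 1 mM DTT, 2% DMSO, test compound up to 64 μM, 37 °C, 30 min. Stopped with 30% TCA; released phosphate measured by malachite green assay. Biological experiments run in duplicate; concentrations compared statistically.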

Counter-ions that a name gives are not always drawn. Like-named read-outs stand apart in the source and are kept apart here.

Data on 22 molecules can be found in paper PMC12138345 (RSC Advances, 2025).

Regarding `N[C@H](CO)C(=O)N/N=C/c1cc(O)ccc1O` (mixture of isomers) [8f, (R,E)-2-Amino-N′-(2,5-dihydroxybenzylidene)-3-hydroxypropanehydrazide hydrochloride], in test [1], the inhibition at 3 µM amounted to 40 ± 26% and the inhibition at 30 µM is 80 ± 16%.
For `N[C@H](CO)C(=O)NNCc1ccccc1O` [7a, (R)-2-Amino-3-hydroxy-N′-(2-hydroxybenzyl)propanehydrazide hydrochloride], in test [1], the inhibition at 30 µM stood at 32 ± 4%.
In the case of `N[C@H](CO)C(=O)NNCc1cccc(O)c1O` [7d, (R)-2-Amino-N′-(2,3-dihydroxybenzyl)-3-hydroxypropanehydrazide hydrochloride], in test [1], the inhibition at 3 µM stood at 19 ± 12% and the inhibition at 30 µM came out at 78.2 ± 4%.
`N[C@H](CO)C(=O)NNCc1ccc(O)cc1O` [7e, (R)-2-Amino-N′-(2,4-dihydroxybenzyl)-3-hydroxypropanehydrazide hydrochloride]: the inhibition at 30 µM in test [1] is 40 ± 2%.
In the case of `N[C@H](CO)C(=O)NNCc1cc(O)ccc1O` [7f, (R)-2-Amino-N′-(2,5-dihydroxybenzyl)-3-hydroxypropanehydrazide hydrochloride], the inhibition at 30 µM in test [1] is 45 ± 6%.
As for `N[C@H](CO)C(=O)NNCc1c(O)cccc1O` [7g, (R)-2-Amino-N′-(2,6-dihydroxybenzyl)-3-hydroxypropanehydrazide hydrochloride], in test [1], the inhibition at 3 µM was found to be 32 ± 12% and the inhibition at 30 µM is 74 ± 5%.
On to `N[C@H](CO)C(=O)N/N=C/c1ccccc1O` [8a, (R,E)-2-Amino-3-hydroxy-N′-(2-hydroxybenzylidene)propanehydrazide hydrochloride], for which the inhibition at 30 µM in test [1] stood at 23 ± 21%.
As for `N[C@H](CO)C(=O)N/N=C/c1cccc(O)c1` [8b, (R,E)-2-Amino-3-hydroxy-N′-(3-hydroxybenzylidene)propanehydrazide hydrochloride], in test [1], the inhibition at 30 µM came out at 18 ± 9%.
With `N[C@H](CO)C(=O)N/N=C/c1ccc(O)cc1` [8c, (R,E)-2-Amino-3-hydroxy-N′-(4-hydroxybenzylidene)propanehydrazide hydrochloride], the inhibition at 30 µM in test [1] came to 2 ± 3%.
On to `N[C@H](CO)C(=O)N/N=C/c1cccc(O)c1O` [8d, (R,E)-2-Amino-N′-(2,3-dihydroxybenzylidene)-3-hydroxypropanehydrazide hydrochloride], for which the inhibition at 30 µM in test [1] worked out at 84 ± 4%.
Consider `N[C@H](CO)C(=O)N/N=C/c1ccc(O)cc1O` [8e, (R,E)-2-Amino-N′-(2,4-dihydroxybenzylidene)-3-hydroxypropanehydrazide hydrochloride], for which, in test [1], the inhibition at 30 µM is 69 ± 10%.
For `N[C@H](CO)C(=O)N/N=C/c1c(O)cccc1O` [8g, (R,E)-2-Amino-N′-(2,6-dihydroxybenzylidene)-3-hydroxypropanehydrazide hydrochloride], in test [1] (dose–response 0.01–50 μM, benserazide as control), the 50% inhibitory concentration (IC50) was found to be 1.32 µM. In test [1], the inhibition at 3 µM is 65 ± 5% and the inhibition at 30 µM turned out to be 86 ± 3%.
For the molecule `COc1cccc(O)c1/C=N/NC(=O)[C@H](N)CO` [8h, (R,E)-2-Amino-3-hydroxy-N′-(2-hydroxy-6-methoxybenzylidene)propanehydrazide hydrochloride], the inhibition at 30 µM in test [1] worked out at 67 ± 4%.
For `N[C@H](CO)C(=O)N/N=C/c1ccc(O)c(O)c1` [8i, (R,E)-2-Amino-N′-(3,4-dihydroxybenzylidene)-3-hydroxypropanehydrazide hydrochloride], the inhibition at 30 µM in test [1] was determined as 14 ± 4%.
Regarding `N[C@H](CO)C(=O)N/N=C/c1ccc(O)c(O)c1O` [8j, (R,E)-2-Amino-3-hydroxy-N′-(2,3,4-trihydroxybenzylidene)propanehydrazide hydrochloride], in test [1], the inhibition at 3 µM was 35 ± 9% and the inhibition at 30 µM came to 84 ± 2%.
Take `Cl.N[C@H](CO)C(=O)N/N=C/c1c(O)ccc(O)c1O` [8k, (R,E)-2-Amino-3-hydroxy-N′-(2,3,6-trihydroxybenzylidene)propanehydrazide hydrochloride]: in test [1], it took 1.06 µM to reach half-maximal inhibition (IC50), the inhibition at 3 µM is 71 ± 4% and the inhibition at 30 µM was found to be 91 ± 8%. Moreover, the “Inhibition of apyrase ATPase activity” value in test [2] is “no significant difference”.
Take `COc1ccc(/C=N/NC(=O)[C@H](N)CO)c(OC)c1OC.Cl` [8l, (R,E)-2-Amino-3-hydroxy-N′-(2,3,4-trimethoxybenzylidene)propanehydrazide hydrochloride]: the “Activity against PilB (in words)” value in test [1] (screen at 3 and 30 μM) was “essentially had no activity”.
Consider `NCC(=O)N/N=C/c1c(O)cccc1O` [11a, (E)-2-Amino-N′-(2,6-dihydroxybenzylidene)acetohydrazide hydrochloride], for which, in test [1], the inhibition at 3 µM turned out to be 55 ± 8% and the inhibition at 30 µM worked out at 92 ± 5%.
On the same counts, the results for `C[C@@H](N)C(=O)N/N=C/c1c(O)cccc1O` [11b, (R,E)-2-amino-N′-(2,6-dihydroxybenzylidene)propanehydrazide hydrochloride] are 26 ± 11% and 87 ± 4%.
Turning to `Cl.N[C@H](CS)C(=O)N/N=C/c1c(O)cccc1O` [11c, (S,E)-2-Amino-N′-(2,6-dihydroxybenzylidene)-3-mercaptopropanehydrazide hydrochloride], in test [1], the IC50 turned out to be 0.58 µM, the inhibition at 3 µM is 90 ± 1% and the inhibition at 30 µM was found to be 97 ± 11%. In addition, the “Potency relative to benserazide” value in test [1] (ratio of IC50 values) is 6 fold. The “Inhibition of apyrase ATPase activity” value in test [2] was “no significant difference”.
For `NC(CO)C(=O)NNCc1ccc(O)c(O)c1O` (stereo not shown) [Benserazide, reference compound], in test [1], the IC50 is 3.68 µM, the inhibition at 3 µM was determined as 34 ± 10% and the inhibition at 30 µM amounted to 80 ± 8%. Moreover, the “Inhibition of apyrase ATPase activity” value in test [2] is on record as “no significant difference”.
Regarding `NNC(=O)[C@@H](N)CO` [compound 4, (S)-2-Amino-3-hydroxypropanehydrazide dihydrochloride], in test [1], the inhibition at 30 µM is 27 ± 19%.

The term IC50 denotes the concentration needed to halve the response being measured. A higher IC50 goes with lower potency.
